# Screens as filed in PubChem BioAssay.
# CHRM4 antagonist: human M4 muscarinic receptor antagonists, primary screen, CHO cells, Fluo-8 calcium fluorescence. 360,000 compounds, 0.73% hits. Muscarinic acetylcholine receptor M4 (Homo sapiens), P08173. inhibition, % at 3 µM. CHO-hM4 cells, ACh EC80;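 active means inhibition above its plate's cutoff, the mean inhibition of sample wells plus 3 SD, cut at about 27% in these data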;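 further: 0% = acetylcholine EC80 with DMSO and 100% = DMSO without agonist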
# Target sequence (P08173 whole entry, looked up): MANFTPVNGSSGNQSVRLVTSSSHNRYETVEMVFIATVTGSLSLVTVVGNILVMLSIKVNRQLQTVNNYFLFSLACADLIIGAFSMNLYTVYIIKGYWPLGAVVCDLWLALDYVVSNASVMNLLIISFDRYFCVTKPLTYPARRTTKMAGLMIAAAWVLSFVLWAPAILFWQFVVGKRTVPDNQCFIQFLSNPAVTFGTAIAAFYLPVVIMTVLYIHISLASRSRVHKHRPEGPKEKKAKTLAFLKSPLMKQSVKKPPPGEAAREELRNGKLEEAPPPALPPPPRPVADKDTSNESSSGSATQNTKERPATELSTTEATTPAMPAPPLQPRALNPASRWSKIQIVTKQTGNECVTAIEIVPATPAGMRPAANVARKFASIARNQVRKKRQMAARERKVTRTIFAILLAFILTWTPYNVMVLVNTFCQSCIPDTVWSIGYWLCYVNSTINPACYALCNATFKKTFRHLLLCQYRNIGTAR
# CHRM5 agonist: human M5 muscarinic receptor agonists, primary screen, CHO-K1 cells, Fluo-8 calcium fluorescence; Muscarinic acetylcholine receptor M5 (Homo sapiens), P08912; CHO-K1 hM5 cells; 0% DMSO wells, 100% maximal acetylcholine response; activation, % at 3 µM; 360,000 compounds, 0.19% hits;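 active means activation above the run's mean over test compounds plus 3 SD, cut at about 23% in these data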;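 further: signal is peak over basal fluorescence ratio across the kinetic read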
# CHRM4 PAM: human M4 muscarinic receptor positive allosteric modulators, primary screen, CHO-K1 cells, Fluo-8 calcium fluorescence. activation, % at 3 µM. CHO-K1 hM4/Gqi5, ACh EC20; 0% = ACh EC20, 100% = maximal ACh. 360,000 compounds, 0.4% hits. Muscarinic acetylcholine receptor M4 (Homo sapiens), P08173;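 active means activation above its plate's cutoff, the mean activation of sample wells plus 3 SD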
# CHRM4 agonist: human M4 muscarinic receptor agonists, primary screen, CHO-K1 cells, Fluo-8 calcium fluorescence; Muscarinic acetylcholine receptor M4 (Homo sapiens), P08173; CHO-K1 hM4/Gqi5; vehicle 0%, full acetylcholine response 100%; activation, % at 3 µM; 360,000 compounds, 0.14% hits; AID 624127, 2012;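 active means activation above the run mean over all test wells plus 3 SD, cut at about 32% in these data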;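 further: peak over basal fluorescence ratio per well then scaled between controls; 0% = DMSO wells and 100% = acetylcholine at EC100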
# M5 PAM: human M5 muscarinic receptor positive allosteric modulators, primary screen, CHO-K1 cells, Fluo-8 calcium fluorescence | activation, % at 3 µM | CHO-K1 hM5, ACh EC20 PAM; 0% = ACh EC20, 100% = ACh EC100 | 360,000 compounds, 0.3% hits | AID 624038, 2012;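 active means activation above the run cutoff, the mean activation of all test compounds plus 3 SD, cut at about 18% in these data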
#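 System: CHO-K1 cell line with stable human muscarinic M5 receptor expression | Also added: EC20 acetylcholine as agonist stimulus | Compound: One concentration, 3 µM final (nominal) | Timing: Fluo-8 loading 80 min at 37 °C plus 30 min room temperature | Measured by: Fluo-8 calcium dye fluorescence, kinetic read | Read-out basis: % activation, ACh-normalized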
# CHRM5 antagonist: human M5 muscarinic receptor antagonists, primary screen, CHO cells, Fluo-8 calcium fluorescence; Muscarinic acetylcholine receptor M5 (Homo sapiens), P08912; CHO-hM5 cells, ACh EC80; inhibition, % at 3 µM; 360,000 compounds, 0.59% hits; AID 624040, 2012;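 active means inhibition above a per-plate cutoff, the mean of that plate's test compounds plus 3 SD, cut at about 27% in these data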;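 further: 0% = acetylcholine EC80 with DMSO and 100% = DMSO without agonist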
# Active calls of the source: *. Rows were chosen to be rich in hits. Some 1.8% of all compounds tested hit in one or more screens of this group.
SMILES,CHRM4 antagonist,CHRM5 agonist,CHRM4 PAM,CHRM4 agonist,M5 PAM,CHRM5 antagonist
Cc1ccc(CNC(=O)C(NS(=O)(=O)c2cccc3nsnc23)C(C)C)cc1 (stereo not given),0,-4,-5,2,-8,30*
COC(=O)C(/C=N/OCc1ccc([N+](=O)[O-])cc1)NC(=O)c1cccc(Cl)c1 (stereo not given),12,34*,10,29,-10,-1
COc1cccc(C2=NOC(C(=O)N3CCOCC3)C2)c1 (stereo not given),9,0,29*,1,-3,10
O=C(O)C1CCC(=O)N(C2CC2)C1c1ccccc1 (stereo not given),2,2,0,0,12,-9
CCC(C)Sc1ccc([C@H]2N[C@@](Cc3ccccc3)(C(=O)OC)[C@H]3C(=O)N(CC)C(=O)[C@@H]23)cc1 (stereo not given in full),-9,2,9,1,1,8
COc1ccc(CCn2c(=O)[nH]c3cc(C(=O)NCCCN4CCOCC4)ccc3c2=O)cc1OC,-7,3,-1,1,2,6
COC(=O)c1ccc2nc(-c3cccc(Br)c3)c(Cc3ccsc3)n2c1,-15,1,21*,0,1,-10
O=C(NC1CCCC1)C1CC(=O)N(c2ccccc2)C1 (stereo not given),6,0,-2,0,3,2
O=C(NC1CCCCC1)C1(S(=O)(=O)c2ccc(Cl)cc2)CC1,-10,-5,-9,-2,3,5
Cc1noc(C)c1NC(=O)Nc1ccc2c(c1)C(=O)N([C@H](C)CO)C[C@@H](C)[C@@H](CN(C)S(=O)(=O)c1cn(C)cn1)OCCCC[C@H](C)O2,-3,1,-2,1,2,2
CCCNC(=O)C(Cc1cccc(C#N)c1)NC(=O)c1cccc([N+](=O)[O-])c1 (stereo not given),-8,3,5,0,5,8
CCOc1ccc(NC(=O)c2cc3c(=O)n(C)c4ccccc4c3n2C)cc1,-1,4,3,1,0,-2
COc1ccc(NC(=O)CCNC(=O)c2ccco2)cc1Cl,-21,-4,-4,2,4,2
Cc1ccc(S(=O)(=O)N(C)C[C@H]2OCCCC[C@@H](C)Oc3ccc(N(C)C)cc3C(=O)N([C@H](C)CO)C[C@@H]2C)cc1,-4,0,1,0,0,-1
CCC1(CC)NC(=O)N(CC(=O)OCC(=O)Nc2cc(C)ccc2C)C1=O,-13,-1,18*,1,0,1
Cc1cccc2cc(CN(CCN(C)C)C(=S)Nc3ccccc3)c(=O)[nH]c12,-7,11,36*,2,24*,-8
CN(C)CCOC(c1ccc(Cl)cc1)c1ccccn1 (stereo not given),4,-1,-10,0,-18,15
N#Cc1cc2ccccc2nc1SCc1ccccn1,6,18,-13,52*,-17,17
CCN=C(NCC)SC1CC(=O)N(c2cccc(OCC)c2)C1=O (stereo not given),33*,5,-9,19,-19,28*
CCNc1nc(NC(C)C)nc(-c2ccncc2)n1,1,2,-1,0,1,-5
COc1ccccc1N/C=C/c1onc(C)c1[N+](=O)[O-],40*,15,-1,2,-13,23
CC(=O)c1cccc(S(=O)(=O)N2CCC(C(=O)O)(c3ccccc3)CC2)c1,-31,-3,16*,0,-2,2
O=[N+]([O-])c1cccc(/C=N/Nc2nc(NCc3ccccc3)nc(N3CCOCC3)n2)c1O,-1,11,-11,46*,-3,14
Cc1cccc(C)c1NS(=O)(=O)c1ccc2c(c1)NC(=O)CO2,-8,0,14,1,19*,-23
CC(C)n1c(=O)[nH]c2ccccc21,2,1,1,1,-2,-1
SMILES,CHRM4 antagonist,CHRM5 agonist,CHRM4 PAM,CHRM4 agonist,M5 PAM,CHRM5 antagonist
CC1(C)CC(=O)c2c(O)cc(OCC(=O)Nc3ccc(S(N)(=O)=O)cc3)cc2O1,-6,1,2,3,-3,6
Fc1ccc(C(CCCn2nnc(-c3cccnc3)n2)c2ccc(F)cc2)cc1,29*,-10,-18,6,-54,22
OC(c1cccs1)(c1cccs1)C1C[N+]2(CF)CCC1CC2 (stereo not given),68*,-7,-40,1,-15,63*
C[C@@H]1CN([C@H](C)CO)C(=O)c2cc(-c3ccccc3)cnc2O[C@@H]1CN(C)C(=O)C1CCOCC1,-6,1,-2,0,-1,2
Cc1ccc(NC(=O)C(C)OC(=O)Cc2c[nH]c3ccccc23)cc1 (stereo not given),-12,-5,24*,2,17,-10
Cc1ccc(NC(=O)CCC(=O)NNC(=O)COc2ccc([N+](=O)[O-])cc2)cc1C,-6,1,18*,2,6,-2
O=c1c(O)c(-c2cccs2)oc2ccc(Cl)cc12,32*,66*,-18,344*,-22,31*
CCOc1ccc(NC(=O)CCC(=O)NNC(=O)COc2ccc(C)cc2)cc1,1,-2,-3,11,-16,30*
CCOC(=O)N1CCN(C(c2ccnc3ccccc23)c2nnnn2-c2ccc3c(c2)OCCO3)CC1 (stereo not given),12,0,0,-1,-4,2
COc1ccc(-c2nnc3n2N=C(C)CS3)cc1,14,0,-5,-1,-2,8
CC(C)C[C@H]1CN=C(Nc2ccccc2)N1CCc1cccc(F)c1,62*,74*,-21,126*,-40,38*
O[C@@H]1CN(CC2CCCCC2)[C@@H](c2ccccc2)C[C@H]1n1cc(-c2ccc(F)cc2)nn1,-12,1,0,-1,2,-3
COc1ccc2c(c1)cc(C(=O)N[C@@H](Cc1ccccc1)C(=O)O)n2C,-1,1,0,0,-3,12
O=C(O)c1ccc(NC(=O)C2(c3ccccc3)CCCC2)cc1,-5,-3,4,0,3,6
